Assay results: ChEMBL document CHEMBL5696442, “Discovery of type II inhibitors of TGFβ-activated kinase 1 (TAK1) and mitogen-activated protein kinase kinase kinase kinase 2 (MAP4K2)” (J Med Chem, 2015)
The source made the active and inactive calls. The calls are words filed in the database; no cut-off is given here.

Tests used:
[1] = biological target: Serine/threonine-protein kinase 26 (Homo sapiens) (UniProt Q9P289); test: Inhibition of MST4 ACT labeling site in human A-375 cells at 0.05 uM by KiNativ Profiling analysis relative to control; type: cell-based
[2] = biological target: T1, Phosphatidylinositol 4,5-bisphosphate 3-kinase catalytic subunit delta isoform (Homo sapiens) (UniProt O00329); test: Inhibition of PIK3CD ATP labeling site in human A-375 cells at 0.05 uM by KiNativ Profiling analysis relative to control; type: cell-based
T1 sequence (whole entry): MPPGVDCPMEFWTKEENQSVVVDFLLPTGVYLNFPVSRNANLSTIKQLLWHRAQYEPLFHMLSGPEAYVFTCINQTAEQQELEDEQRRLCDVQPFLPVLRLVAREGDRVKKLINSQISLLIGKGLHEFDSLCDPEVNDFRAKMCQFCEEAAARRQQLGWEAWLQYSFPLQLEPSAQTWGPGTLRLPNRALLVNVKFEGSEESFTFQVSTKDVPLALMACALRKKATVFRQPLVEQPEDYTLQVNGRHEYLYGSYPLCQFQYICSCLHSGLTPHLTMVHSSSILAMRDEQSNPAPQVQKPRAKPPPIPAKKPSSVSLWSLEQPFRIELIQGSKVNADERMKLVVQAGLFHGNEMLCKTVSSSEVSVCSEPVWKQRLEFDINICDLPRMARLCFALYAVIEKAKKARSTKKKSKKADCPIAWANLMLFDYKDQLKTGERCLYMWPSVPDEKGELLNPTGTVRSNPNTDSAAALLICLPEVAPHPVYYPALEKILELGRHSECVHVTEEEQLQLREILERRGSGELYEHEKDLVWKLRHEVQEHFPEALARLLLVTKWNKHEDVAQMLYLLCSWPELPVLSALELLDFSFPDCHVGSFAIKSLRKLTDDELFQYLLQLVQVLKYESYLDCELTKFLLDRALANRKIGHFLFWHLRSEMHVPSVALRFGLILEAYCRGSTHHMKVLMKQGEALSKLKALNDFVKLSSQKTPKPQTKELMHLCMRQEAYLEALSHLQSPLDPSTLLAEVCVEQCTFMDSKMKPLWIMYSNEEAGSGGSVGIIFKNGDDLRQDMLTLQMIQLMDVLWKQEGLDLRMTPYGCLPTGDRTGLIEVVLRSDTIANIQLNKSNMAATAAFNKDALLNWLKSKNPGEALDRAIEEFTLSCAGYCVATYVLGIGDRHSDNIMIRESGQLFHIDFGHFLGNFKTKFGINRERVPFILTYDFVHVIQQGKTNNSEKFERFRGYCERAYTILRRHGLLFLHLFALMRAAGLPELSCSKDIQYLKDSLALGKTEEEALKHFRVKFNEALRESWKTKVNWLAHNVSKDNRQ

[3] = biological target: Phosphatidylinositol 3-kinase catalytic subunit type 3 (Homo sapiens) (UniProt Q8NEB9); test: Inhibition of PIK3C3 ATP labeling site in human A-375 cells at 0.05 uM by KiNativ Profiling analysis relative to control; type: cell-based
[4] = biological target: Serine/threonine-protein kinase Chk2 (Homo sapiens) (UniProt O96017); test: Inhibition of CHK2 Lys1 labeling site in human A-375 cells at 0.05 uM by KiNativ Profiling analysis relative to control; type: cell-based
[5] = biological target: Tyrosine-protein kinase Fer (Homo sapiens, UniProt P16591); test: Inhibition of FER ACT labeling site in human A-375 cells at 5 uM by KiNativ Profiling analysis relative to control; type: cell-based
[6] = biological target: Ribosomal protein S6 kinase alpha-1 (Homo sapiens) (UniProt Q15418); test: Inhibition of RSK1 Protein Kinase Domain in human A-375 cells at 0.5 uM by KiNativ Profiling analysis relative to control; type: cell-based
Summary of the method: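 Live A375 melanoma cells treated with compound at 5 or 0.5 μM, then lysed. Lysate kinases were labeled with a lysine-reactive ATP or ADP-biotin probe. Inhibition was read as protection of labeling sites from the probe.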

[7] = biological target: Serine/threonine-protein kinase SIK3 (Homo sapiens) (UniProt Q9Y2K2); test: Inhibition of QSK Lys2 labeling site in human A-375 cells at 0.5 uM by KiNativ Profiling analysis relative to control; type: cell-based
[8] = biological target: Mitogen-activated protein kinase 9 (Homo sapiens, UniProt P45984); test: Inhibition of JNK2 Lys2 labeling site in human A-375 cells at 0.05 uM by KiNativ Profiling analysis relative to control; type: cell-based
[9] = biological target: Cyclin-dependent kinase 17 (Homo sapiens) (UniProt Q00537); test: Inhibition of PCTAIRE2 Lys2 labeling site in human A-375 cells at 0.5 uM by KiNativ Profiling analysis relative to control; type: cell-based
[10] = biological target: Epidermal growth factor receptor (Homo sapiens) (UniProt P00533); test: Inhibition of EGFR ACT labeling site harbouring LLGAEEKEYHAEGGKVPIK in human A-375 cells at 0.05 uM by KiNativ Profiling analysis relative to control; type: cell-based
[11] = biological target: 5'-AMP-activated protein kinase catalytic subunit alpha-1 (Homo sapiens) (UniProt Q13131); test: Inhibition of AMPKa1 Lys1 labeling site in human A-375 cells at 0.05 uM by KiNativ Profiling analysis relative to control; type: cell-based
[12] = biological target: Glycogen synthase kinase-3 alpha (Homo sapiens) (UniProt P49840); test: Inhibition of GSK3A Lys2 labeling site in human A-375 cells at 5 uM by KiNativ Profiling analysis relative to control; type: cell-based
[13] = biological target: Tyrosine-protein kinase receptor UFO (Homo sapiens) (UniProt P30530); test: Inhibition of AXL ACT labeling site in human A-375 cells at 0.05 uM by KiNativ Profiling analysis relative to control; type: cell-based
[14] = biological target: Serine/threonine-protein kinase WNK4 (Homo sapiens) (UniProt Q96J92); test: Inhibition of Wnk4 ACT labeling site in human A-375 cells at 0.5 uM by KiNativ Profiling analysis relative to control; type: cell-based
[15] = biological target: Mitogen-activated protein kinase kinase kinase 1 (Homo sapiens) (UniProt Q13233); test: Inhibition of MAP3K1 Lys2 labeling site in human A-375 cells at 0.5 uM by KiNativ Profiling analysis relative to control; type: cell-based
[16] = biological target: Phosphatidylinositol 4-kinase beta (Homo sapiens) (UniProt Q9UBF8); test: Inhibition of PI4KB ATP labeling site harbouring VPHTQAVVLNSKDK in human A-375 cells at 5 uM by KiNativ Profiling analysis relative to control; type: cell-based
[17] = tested on: GEN2.2; test: Inhibition of CL097 induced p-105 phosphorylation level in human GEN2.2 cells at 1 uM preincubated with compound for 1 hr followed by CL097 stimulation and measured after 30 mins by Western blot analysis; type: functional, cell-based
Summary of the method: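 Gen2.2 cells were pretreated with compound at 1 μM for 1 h, then stimulated with CL097 for 30 min. Lysates were analysed by Western blot for phosphorylation of p105, p38 and JNK1/2.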

Serine/threonine-protein kinase 26 (Homo sapiens), sequence (Q9P289 2-416 limits assumed): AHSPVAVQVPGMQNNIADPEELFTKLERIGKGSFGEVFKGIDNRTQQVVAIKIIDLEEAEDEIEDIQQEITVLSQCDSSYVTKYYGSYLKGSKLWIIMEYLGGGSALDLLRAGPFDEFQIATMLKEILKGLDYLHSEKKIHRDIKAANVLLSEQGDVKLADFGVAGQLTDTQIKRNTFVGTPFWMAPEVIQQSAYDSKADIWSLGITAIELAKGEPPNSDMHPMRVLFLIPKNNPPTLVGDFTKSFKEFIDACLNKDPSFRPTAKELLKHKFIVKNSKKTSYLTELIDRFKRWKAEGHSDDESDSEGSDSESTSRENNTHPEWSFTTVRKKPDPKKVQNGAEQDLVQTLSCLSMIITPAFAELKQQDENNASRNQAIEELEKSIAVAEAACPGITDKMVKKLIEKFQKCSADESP
Glycogen synthase kinase-3 alpha (Homo sapiens), sequence (P49840 2-483 limits assumed): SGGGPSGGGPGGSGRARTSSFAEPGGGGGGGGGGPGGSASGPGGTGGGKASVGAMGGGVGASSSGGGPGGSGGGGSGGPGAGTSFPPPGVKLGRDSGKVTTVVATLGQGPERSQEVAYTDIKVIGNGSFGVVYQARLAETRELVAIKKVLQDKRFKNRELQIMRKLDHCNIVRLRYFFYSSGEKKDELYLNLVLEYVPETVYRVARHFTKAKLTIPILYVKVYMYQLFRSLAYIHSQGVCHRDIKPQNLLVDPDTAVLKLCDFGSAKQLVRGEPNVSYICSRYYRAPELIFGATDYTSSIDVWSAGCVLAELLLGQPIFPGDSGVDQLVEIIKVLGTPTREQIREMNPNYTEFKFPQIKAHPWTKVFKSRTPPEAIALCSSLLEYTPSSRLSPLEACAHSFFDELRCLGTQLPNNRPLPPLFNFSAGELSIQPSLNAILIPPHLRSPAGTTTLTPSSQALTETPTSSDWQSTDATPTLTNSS
Ribosomal protein S6 kinase alpha-1 (Homo sapiens), sequence (Q15418 whole entry, the tested form may be a part): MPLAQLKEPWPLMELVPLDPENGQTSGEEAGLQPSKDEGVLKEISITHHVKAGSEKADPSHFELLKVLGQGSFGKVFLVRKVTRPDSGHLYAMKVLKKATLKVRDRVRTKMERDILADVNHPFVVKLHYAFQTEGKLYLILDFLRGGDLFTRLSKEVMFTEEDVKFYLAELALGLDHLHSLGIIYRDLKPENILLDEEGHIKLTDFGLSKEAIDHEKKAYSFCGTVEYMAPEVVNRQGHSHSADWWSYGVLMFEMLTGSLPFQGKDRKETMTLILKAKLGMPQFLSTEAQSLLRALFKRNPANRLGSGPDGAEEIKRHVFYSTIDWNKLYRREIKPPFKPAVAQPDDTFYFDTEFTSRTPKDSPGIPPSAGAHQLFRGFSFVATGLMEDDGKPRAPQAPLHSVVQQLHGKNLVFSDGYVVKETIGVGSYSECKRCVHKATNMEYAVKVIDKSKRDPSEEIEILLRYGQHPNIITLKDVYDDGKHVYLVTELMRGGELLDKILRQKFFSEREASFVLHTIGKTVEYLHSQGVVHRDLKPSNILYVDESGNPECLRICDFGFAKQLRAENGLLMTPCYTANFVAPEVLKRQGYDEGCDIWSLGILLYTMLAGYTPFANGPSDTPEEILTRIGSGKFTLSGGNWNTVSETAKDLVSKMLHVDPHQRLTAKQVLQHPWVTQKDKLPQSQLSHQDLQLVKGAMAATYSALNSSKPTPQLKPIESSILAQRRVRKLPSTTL
Mitogen-activated protein kinase 9, sequence (P45984 whole entry, looked up): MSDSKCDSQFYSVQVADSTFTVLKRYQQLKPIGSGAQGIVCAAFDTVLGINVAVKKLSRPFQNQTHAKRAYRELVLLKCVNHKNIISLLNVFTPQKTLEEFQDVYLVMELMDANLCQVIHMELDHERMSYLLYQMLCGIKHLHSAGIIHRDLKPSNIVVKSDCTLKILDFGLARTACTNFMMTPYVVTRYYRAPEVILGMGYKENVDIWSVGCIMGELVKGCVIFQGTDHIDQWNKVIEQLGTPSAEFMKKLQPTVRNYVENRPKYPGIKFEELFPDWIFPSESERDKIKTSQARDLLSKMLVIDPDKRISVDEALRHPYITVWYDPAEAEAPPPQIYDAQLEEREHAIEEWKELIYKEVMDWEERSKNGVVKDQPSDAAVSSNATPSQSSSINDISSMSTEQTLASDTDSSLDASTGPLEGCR
Cyclin-dependent kinase 17 (Homo sapiens), sequence (Q00537 whole entry, looked up): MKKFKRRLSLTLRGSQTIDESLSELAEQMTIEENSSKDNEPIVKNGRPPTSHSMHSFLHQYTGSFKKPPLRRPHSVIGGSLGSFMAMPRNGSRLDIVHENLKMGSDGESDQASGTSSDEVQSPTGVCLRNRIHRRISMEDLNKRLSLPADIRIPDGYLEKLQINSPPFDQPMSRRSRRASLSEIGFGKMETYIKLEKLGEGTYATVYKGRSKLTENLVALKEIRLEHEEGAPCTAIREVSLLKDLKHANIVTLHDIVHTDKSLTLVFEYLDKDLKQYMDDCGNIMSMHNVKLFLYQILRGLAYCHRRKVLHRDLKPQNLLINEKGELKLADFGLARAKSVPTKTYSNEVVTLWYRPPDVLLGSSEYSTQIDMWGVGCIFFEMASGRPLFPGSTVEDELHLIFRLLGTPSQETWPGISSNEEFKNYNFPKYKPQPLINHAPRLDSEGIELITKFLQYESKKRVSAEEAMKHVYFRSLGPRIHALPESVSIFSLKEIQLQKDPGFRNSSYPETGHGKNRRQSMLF
Phosphatidylinositol 4-kinase beta (Homo sapiens), sequence (Q9UBF8 2-816 limits assumed): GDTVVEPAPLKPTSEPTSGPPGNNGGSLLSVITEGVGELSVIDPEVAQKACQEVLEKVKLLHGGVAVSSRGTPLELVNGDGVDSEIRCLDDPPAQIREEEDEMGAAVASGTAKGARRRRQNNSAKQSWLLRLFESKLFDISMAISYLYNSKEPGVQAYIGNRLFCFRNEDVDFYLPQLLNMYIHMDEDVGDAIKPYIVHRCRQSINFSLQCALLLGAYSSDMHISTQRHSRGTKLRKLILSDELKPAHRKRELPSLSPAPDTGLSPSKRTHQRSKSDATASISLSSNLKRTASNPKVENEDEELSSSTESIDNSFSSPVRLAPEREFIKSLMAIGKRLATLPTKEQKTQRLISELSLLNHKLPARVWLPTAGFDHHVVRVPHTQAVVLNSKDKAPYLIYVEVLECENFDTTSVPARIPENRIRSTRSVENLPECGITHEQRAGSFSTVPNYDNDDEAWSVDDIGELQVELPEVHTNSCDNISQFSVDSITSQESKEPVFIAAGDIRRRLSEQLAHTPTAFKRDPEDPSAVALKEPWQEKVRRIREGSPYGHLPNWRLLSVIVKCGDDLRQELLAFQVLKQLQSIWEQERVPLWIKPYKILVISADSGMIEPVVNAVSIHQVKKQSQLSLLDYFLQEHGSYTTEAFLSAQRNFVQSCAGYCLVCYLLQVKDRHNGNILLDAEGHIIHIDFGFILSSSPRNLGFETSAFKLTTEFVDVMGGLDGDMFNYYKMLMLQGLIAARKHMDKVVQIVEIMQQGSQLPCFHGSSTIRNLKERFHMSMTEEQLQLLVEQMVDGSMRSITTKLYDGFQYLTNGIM
Phosphatidylinositol 3-kinase catalytic subunit type 3 (Homo sapiens), sequence (Q8NEB9 whole entry): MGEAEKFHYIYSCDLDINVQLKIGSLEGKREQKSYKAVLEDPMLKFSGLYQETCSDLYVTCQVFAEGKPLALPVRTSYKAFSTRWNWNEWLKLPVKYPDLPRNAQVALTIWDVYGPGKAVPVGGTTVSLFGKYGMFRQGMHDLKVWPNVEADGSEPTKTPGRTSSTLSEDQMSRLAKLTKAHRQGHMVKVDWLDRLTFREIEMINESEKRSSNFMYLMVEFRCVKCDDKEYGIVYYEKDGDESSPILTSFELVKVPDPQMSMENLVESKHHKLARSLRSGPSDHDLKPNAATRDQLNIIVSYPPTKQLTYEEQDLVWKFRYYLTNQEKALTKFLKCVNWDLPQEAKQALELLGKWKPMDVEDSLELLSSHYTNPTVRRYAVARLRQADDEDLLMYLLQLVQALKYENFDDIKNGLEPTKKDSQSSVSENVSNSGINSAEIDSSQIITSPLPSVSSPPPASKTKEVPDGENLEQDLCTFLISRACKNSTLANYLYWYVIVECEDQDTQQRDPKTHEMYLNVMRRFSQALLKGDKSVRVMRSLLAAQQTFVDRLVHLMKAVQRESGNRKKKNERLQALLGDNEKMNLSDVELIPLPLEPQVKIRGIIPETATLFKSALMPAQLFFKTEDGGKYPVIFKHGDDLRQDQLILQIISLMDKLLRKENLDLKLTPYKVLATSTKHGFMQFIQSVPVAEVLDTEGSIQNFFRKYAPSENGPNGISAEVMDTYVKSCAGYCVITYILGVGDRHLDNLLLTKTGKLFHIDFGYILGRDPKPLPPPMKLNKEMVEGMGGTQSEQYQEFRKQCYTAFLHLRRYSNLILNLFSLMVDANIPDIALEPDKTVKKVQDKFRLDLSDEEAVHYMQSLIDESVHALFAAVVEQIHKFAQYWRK
5'-AMP-activated protein kinase catalytic subunit alpha-1 (Homo sapiens), sequence (Q13131 whole entry, looked up): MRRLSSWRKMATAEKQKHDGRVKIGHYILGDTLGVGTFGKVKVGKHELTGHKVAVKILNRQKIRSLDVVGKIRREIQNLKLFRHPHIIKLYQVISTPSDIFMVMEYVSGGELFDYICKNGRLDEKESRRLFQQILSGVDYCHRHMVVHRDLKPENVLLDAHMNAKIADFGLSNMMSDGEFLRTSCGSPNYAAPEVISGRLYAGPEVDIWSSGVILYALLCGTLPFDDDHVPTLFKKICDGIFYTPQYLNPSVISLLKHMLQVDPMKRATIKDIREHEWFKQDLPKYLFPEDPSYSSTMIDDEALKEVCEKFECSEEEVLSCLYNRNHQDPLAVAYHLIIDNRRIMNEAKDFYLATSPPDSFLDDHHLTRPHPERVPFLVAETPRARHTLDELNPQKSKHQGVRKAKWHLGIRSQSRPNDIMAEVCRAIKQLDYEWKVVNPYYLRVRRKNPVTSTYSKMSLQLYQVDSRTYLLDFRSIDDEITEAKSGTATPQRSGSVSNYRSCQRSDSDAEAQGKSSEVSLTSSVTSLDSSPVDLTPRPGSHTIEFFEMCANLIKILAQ

Row | SMILES | inhibition [1] [%] | inhibition [2] [%] | inhibition [3] [%] | inhibition [4] [%] | inhibition [5] [%] | inhibition [6] [%] | inhibition [7] [%] | inhibition [8] [%] | inhibition [9] [%] | inhibition [10] [%] | inhibition [11] [%] | inhibition [12] [%] | inhibition [13] [%] | inhibition [14] [%] | inhibition [15] [%] | inhibition [16] [%] | inhibition [17]
1 | CCN1CCN(Cc2ccc(NC(=O)c3ccc(C)c(/C=C/c4cnc5[nH]ccc5c4OC)c3)cc2C(F)(F)F)CC1 | 13.5 | 24.3 | 38.2 | 2.9 | 74 | 3.2 | 40.3 | 23.9 | 29.6 | -6.7 | 7.4 | 31.7 | 10.1 | 6.9 | 43.9 | -6.8 | 
2 | CCN1CCN(Cc2ccc(NC(=O)c3ccc(C)c(Oc4ccnc5[nH]ccc45)c3)cc2C(F)(F)F)CC1 | 22.4 | 4.1 | 33.3 | -1.9 | 96.8 | 0.9 | 39.8 | 50.3 | 54.6 | 17.5 | 13.4 | 33.7 | 12.4 | 3.9 | 39.7 | -5.8 | Active
3 | CNc1cc(Oc2cc(C(=O)Nc3cc(-n4cnc(C)c4)cc(C(F)(F)F)c3)ccc2C)ncn1 |  |  |  |  |  |  |  |  |  |  |  |  |  |  |  |  | inactive
